We go through 18 compounds from paper PMC4467529 (Bioorganic & medicinal chemistry, 2015).

The structures appear in SMILES notation. “Also recorded” adds a separate entry of the source. Bounds are passed on as bounds.

Data set [1] in a line: In vitro cytotoxicity, Neutral Red assay. It is filed as cell-based. To be noted: human, SK-MEL malignant melanoma cells. The essentials:
(§1)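 Cells were kept in RPMI-1640 with 10% bovine calf serum and amikacin 60 mg/L at 37 °C, 5% CO₂. They were seeded at 25,000 cells/well and grown 24 h, then exposed 48 h to test compound diluted in serum-free medium, tested up to 25 μg/ml. Viability was read by Neutral Red, as % decrease versus vehicle. IC50 came from dose curves, in triplicate, with doxorubicin as reference.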

A short description of data set [2]: In vitro cytotoxicity, Neutral Red assay. It is filed as cell-based. As to conditions: pig, LLC-PK11 pig kidney epithelial cells. The essentials: as §1
Data set [3] is described as follows: In vitro cytotoxicity, Neutral Red assay. It is filed as cell-based. As to conditions: African green monkey, Vero cells (kidney fibroblasts). A digest of the protocol:
as §1

Data set [4] can be described thus: In vitro cytotoxicity, Neutral Red assay. To be noted: human, KB oral epidermal carcinoma cells. It is filed as cell-based. The essentials: (§2)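 Cells grown in RPMI-1640 with 10% bovine calf serum and amikacin (60 mg/L), 37°C, 5% CO₂, 95% humidity. Seeded at 25,000 cells/well, grown 24 h. Test samples diluted in serum-free medium, exposure 48 h. Viable cells counted by Neutral Red uptake; % viability loss against vehicle control. IC50 from dose curves, triplicate, means reported.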

Data set [5] in a line: In vitro cytotoxicity, Neutral Red assay. It is filed as cell-based. To be noted: human, BT-549 breast ductal carcinoma cells. The essentials:
as §1

The nature of data set [6]: In vitro cytotoxicity, Neutral Red assay. It is filed as cell-based. To be noted: human, SK-OV-3 ovary carcinoma cells. A digest of the protocol: as §2
A further data set concerns rat paw edema. The data set is described as follows: Carrageenan-induced rat paw edema assay. It is filed as in vivo. To be noted: for in vivo anti-inflammatory activity (in words): rat paw edema, compared to ketorolac; for Edema thickness ±SEM, 1h / Edema thickness ±SEM, 2h / Edema thickness ±SEM, 3h / Edema thickness ±SEM, 4h: rat, 30 mg/kg intraperitoneally; for Edema thickness ±SEM, 1h: 1h after induction; for Edema thickness ±SEM, 2h: 2h after induction; for Edema thickness ±SEM, 3h: 3h after induction; for Edema thickness ±SEM, 4h: 4h after induction. A digest of the protocol: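 Adult albino rats of both sexes (120–150 g), pre-hydrated with 3 ml water by gavage, in groups of five. Test compound or ketorolac tromethamine was suspended in distilled water with a few drops of Tween 80 and given i.p. 1 h before 1% carrageenan s.c. into the right hind subplantar paw. Controls got saline/Tween 80.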
Background: In the carrageenan paw model, swelling and tenderness develop within hours.

Another data set concerns NF-κB. The data set is classed as cell-based, human. To be noted: for NF-κB inhibitory activity (in words): PMA-induced SW1353 cells. A digest of the protocol:
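SW1353 cells were grown in DMEM/F12 with 10% FBS and electroporated with an NF-κB luciferase plasmid (50 μg/mL; 160 V, one 70-ms pulse). They were plated at 1.25 × 10⁵ cells/well for 24 h. […] Parthenolide was the reference; Sp-1 served as control factor.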

Broadly, the IC50 is the concentration that inhibits the measured activity by half.

In the case of `O=c1oc2ccccc2n1CCCCCN1CCN(CCn2c(=O)oc3ccccc32)CC1` [Compound 5e, 3-(5-(4-(2-(2-oxobenzo[d]oxazol-3(2H)-yl)ethyl)piperazin-1-yl)pentyl)benzo[d]oxazol-2(3H)-one], the IC50 at 48 h in data set [1], in data set [2], in data set [3], in data set [4], in data set [5] and in data set [6] was above 25 µg/mL throughout.

As to `O=c1oc2ccccc2n1CCCN1CCN(CCCn2c(=O)oc3ccccc32)CC1` [Compound 3c, 3,3′-(piperazine-1,4-diylbis(propane-3,1-diyl))bis(benzo[d]oxazol-2(3H)-one)], the IC50 at 48 h in data set [1], in data set [2], in data set [3], in data set [4], in data set [5] and in data set [6] was above 25 µg/mL each time.

On to `c1ccc2sc(SCCCCN3CCN(CCCCSc4nc5ccccc5s4)CC3)nc2c1` [Compound 8b, 1,4-bis(4-(benzo[d]thiazol-2-ylthio)butyl)piperazine], for which the IC50 at 48 h in data set [2] is above 25 µg/mL. The same compound showed a concentration for half-maximal inhibition (IC50) at 48 h in data set [3] above 25 µg/mL. Further, in the data set with rat paw edema, the “in vivo anti-inflammatory activity (in words)” value was “significant anti-inflammatory and analgesic activity; also recorded: most active dimer; also recorded: promising in vivo activity which was comparable to indomethacin and ketorolac”; the “Edema thickness ±SEM, 1h” value was 56.48 ± 2.14 ×10^−2 mm; the “Edema thickness ±SEM, 2h” value is recorded as 55.6 ± 2.09 ×10^−2 mm; the “Edema thickness ±SEM, 3h” value was 61.32 ± 1.67 ×10^−2 mm. Also, the “Edema thickness ±SEM, 4h” value with rat paw edema was 103.54 ± 1.77 ×10^−2 mm. This compound returned an IC50 at 48 h in data set [5] above 25 µg/mL. For the same compound, the IC50 at 48 h in data set [6] was above 25 µg/mL.

For `O=c1sc2ccccc2n1CCCCCN1CCN(CCCCn2c(=O)sc3ccccc32)CC1` [Compound 5p, 3-(5-(4-(4-(2-oxobenzo[d]thiazol-3(2H)-yl)butyl)piperazin-1-yl)pentyl)benzo[d]thiazol-2(3H)-one], the IC50 at 48 h in data set [2], in data set [3], in data set [4] and in data set [6] was above 25 µg/mL in each case.

For the compound `O=c1oc2ccccc2n1CCCCCN1CCN(CCCCCn2c(=O)oc3ccccc32)CC1` [Compound 3g, 3,3′-(piperazine-1,4-diylbis(pentane-5,1-diyl))bis(benzo[d]oxazol-2(3H)-one)], the IC50 at 48 h in data set [1], in data set [2], in data set [4], in data set [5] and in data set [6] was above 25 µg/mL each time.

Regarding `O=c1sc2ccccc2n1CCCCCN1CCN(CCCn2c(=O)sc3ccccc32)CC1` [Compound 5l, 3-(3-(4-(5-(2-oxobenzo[d]thiazol-3(2H)-yl)pentyl)piperazin-1-yl)propyl)benzo[d]thiazol-2(3H)-one], the IC50 at 48 h in data set [2], in data set [3], in data set [4] and in data set [6] was above 25 µg/mL each time.

With `O=c1sc2ccccc2n1CCCCN1CCN(CCCn2c(=O)sc3ccccc32)CC1` [Compound 5j, 3-(3-(4-(4-(2-oxobenzo[d]thiazol-3(2H)-yl)butyl)piperazin-1-yl)propyl)benzo[d]thiazol-2(3H)-one], in the data set with NF-κB, the “NF-κB inhibitory activity (in words)” value is on record as “moderately active”.

On to `O=c1oc2ccccc2n1CCCCCCN1CCN(CCCCCCn2c(=O)oc3ccccc32)CC1` [Compound 3i, 3,3′-(piperazine-1,4-diylbis(hexane-6,1-diyl))bis(benzo[d]oxazol-2(3H)-one)], for which the 50% inhibitory concentration (IC50) at 48 h in data set [2], in data set [3], in data set [4] and in data set [6] was above 25 µg/mL throughout. In addition, the IC50 with NF-κB (Homo sapiens, SW1353, read-out: NF-κB IC50) was above 25 µg/mL. Further, the “NF-κB inhibitory activity (in words)” value in the data set with NF-κB is reported as “devoid of any activity”.

In the case of `O=C(c1ccccc1)c1ccc2n1CCC2C(=O)O` (stereo not shown) [Ketorolac, ketorolac tromethamine, reference compound], in the data set with rat paw edema, the “Edema thickness ±SEM, 1h” value was 41.6 ± 2.02 ×10^−2 mm; the “Edema thickness ±SEM, 2h” value is 40.2 ± 2.82 ×10^−2 mm; the “Edema thickness ±SEM, 3h” value is reported as 41.2 ± 2.06 ×10^−2 mm; the “Edema thickness ±SEM, 4h” value is 40.4 ± 1.52 ×10^−2 mm.

In the case of `O=c1sc2ccccc2n1CCCCCCN1CCN(CCn2c(=O)sc3ccccc32)CC1` [Compound 5h, 3-(6-(4-(2-(2-oxobenzo[d]thiazol-3(2H)-yl)ethyl)piperazin-1-yl)hexyl)benzo[d]thiazol-2(3H)-one], the “NF-κB inhibitory activity (in words)” value with NF-κB is reported as “moderately active”.

On to `O=c1oc2ccccc2n1CCCCCCN1CCN(CCCCn2c(=O)oc3ccccc32)CC1` [Compound 5q, 3-(6-(4-(4-(2-oxobenzo[d]oxazol-3(2H)-yl)butyl)piperazin-1-yl)hexyl)benzo[d]oxazol-2(3H)-one], for which the IC50 at 48 h in data set [1], in data set [2], in data set [3], in data set [4], in data set [5] and in data set [6] was above 25 µg/mL in each case.

For the compound `c1ccc2oc(SCCCCN3CCN(CCCCSc4nc5ccccc5o4)CC3)nc2c1` [Compound 8a, 1,4-bis(4-(benzo[d]oxazol-2-ylthio)butyl)piperazine], the IC50 at 48 h in data set [3] and in data set [6] was above 25 µg/mL throughout.

As to `O=c1sc2ccccc2n1CCCCCCN1CCN(CCCn2c(=O)sc3ccccc32)CC1` [Compound 5n, 3-(3-(4-(6-(2-oxobenzo[d]thiazol-3(2H)-yl)hexyl)piperazin-1-yl)propyl)benzo[d]thiazol-2(3H)-one], the IC50 at 48 h in data set [2], in data set [3], in data set [4] and in data set [6] was above 25 µg/mL throughout. In addition, the “NF-κB inhibitory activity (in words)” value in the data set on NF-κB is recorded as “moderately active”.

For the compound `O=c1sc2ccccc2n1CCCCCN1CCN(CCCCCn2c(=O)sc3ccccc32)CC1` [Compound 3h, 3,3′-(piperazine-1,4-diylbis(pentane-5,1-diyl))bis(benzo[d]thiazol-2(3H)-one)], the IC50 at 48 h in data set [2], in data set [3] and in data set [4] was above 25 µg/mL throughout.

`O=c1sc2ccccc2n1CCCCCCN1CCN(CCCCCCn2c(=O)sc3ccccc32)CC1` [Compound 3j, 3,3′-(piperazine-1,4-diylbis(hexane-6,1-diyl))bis(benzo[d]thiaazol-2(3H)-one)] came in with an IC50 at 48 h in data set [1] above 25 µg/mL. Besides, the IC50 at 48 h in data set [2] was above 25 µg/mL. The IC50 at 48 h in data set [3] was above 25 µg/mL. In the data set on rat paw edema, the “in vivo anti-inflammatory activity (in words)” value was “significant anti-inflammatory and analgesic activity; also recorded: moderate activities compared to ketorolac”; the “Edema thickness ±SEM, 1h” value is listed as 95.50 ± 1.02 ×10^−2 mm; the “Edema thickness ±SEM, 2h” value is 97.24 ± 2.35 ×10^−2 mm; the “Edema thickness ±SEM, 3h” value is on record as 101.6 ± 1.68 ×10^−2 mm. For the same compound, in the data set on rat paw edema, the “Edema thickness ±SEM, 4h” value is 123.5 ± 1.13 ×10^−2 mm.

For `O=c1sc2ccccc2n1CCCCCCN1CCN(CCCCCn2c(=O)sc3ccccc32)CC1` [Compound 5t, 3-(5-(4-(6-(2-oxobenzo[d]thiazol-3(2H)-yl)hexyl)piperazin-1-yl)pentyl)benzo[d]thiazol-2(3H)-one], the IC50 at 48 h in data set [1] is above 25 µg/mL. This compound also returned an IC50 at 48 h in data set [2] above 25 µg/mL. In addition, the half-maximal inhibitory concentration (IC50) at 48 h in data set [4] is above 25 µg/mL. In addition, in the data set with rat paw edema, the “in vivo anti-inflammatory activity (in words)” value was “significant anti-inflammatory and analgesic activity; also recorded: moderate activities compared to ketorolac”; the “Edema thickness ±SEM, 1h” value is 93.01 ± 1.93 ×10^−2 mm; the “Edema thickness ±SEM, 2h” value is 91.57 ± 2.63 ×10^−2 mm; the “Edema thickness ±SEM, 3h” value is on record as 109.24 ± 1.36 ×10^−2 mm. In the data set on rat paw edema, the “Edema thickness ±SEM, 4h” value is reported as 127.34 ± 1.87 ×10^−2 mm.

Take `O=c1sc2ccccc2n1CCCCCCN1CCN(CCCCn2c(=O)sc3ccccc32)CC1` [Compound 5r, 3-(6-(4-(4-(2-oxobenzo[d]thiazol-3(2H)-yl)butyl)piperazin-1-yl)hexyl)benzo[d]thiazol-2(3H)-one]: the IC50 at 48 h in data set [2], in data set [3] and in data set [6] was above 25 µg/mL throughout.

Take `O=c1oc2ccccc2n1CCCCCCN1CCN(CCCCCn2c(=O)oc3ccccc32)CC1` [Compound 5s, 3-(5-(4-(6-(2-oxobenzo[d]oxazol-3(2H)-yl)hexyl)piperazin-1-yl)pentyl)benzo[d]oxazol-2(3H)-one]: the IC50 at 48 h in data set [2], in data set [3], in data set [4] and in data set [6] was above 25 µg/mL throughout.
